Results on eleven compounds are retold here after ChEMBL document CHEMBL1151985, “Cytotoxic and antiplasmodial xanthones from Pentadesma butyracea” (J Nat Prod, 2009).

Experiment [1] relates to MCF7. The experiment in a line: Cytotoxicity against human MCF7 cells assessed as [3H]hypoxanthin incorporation after 24 to 72 hrs. The experiment is classed as functional, cell-based. An outline of the steps: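 MCF-7 cells kept as for the parasite culture but with 5% fetal calf serum in place of 5% human serum. Seeded at 2 × 10^4 cells/well, then exposed to compound. Growth read by [3H]-hypoxanthine incorporation after 24 and 72 h incubation, run as for the P. falciparum assay: plates frozen and thawed, harvested on glass fibre filters, beta-counted. IC50 from linear least-squares regression. Doxorubicin as positive control.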

The nature of experiment [2]: Ratio IC50 for human MCF7 cells to IC50 for chloroquine-resistant Plasmodium falciparum FcB1. The experiment is classed as functional.
Experiment [3] has as its system Plasmodium falciparum. Nature of the experiment: Antiplasmodial activity […] against chloroquine-resistant Plasmodium falciparum FcB1 by [3H]hypoxanthine uptake. The experiment is classed as functional, organism-based. The conditions noted are these: FcB1/Columbia. An outline of the steps: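 P. falciparum cultured continuously and synchronized by 5% D-sorbitol lysis. Parasites incubated with compound for 48 h, with [3H]-hypoxanthine added 24 h before freezing. Plates freeze-thawed, harvested onto glass fibre filters, and incorporation read by beta counting. IC50 from linear least-squares regression; chloroquine as positive control.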

Structures are written as SMILES. Converted amounts (≈) assume the structure as drawn. The source made the active and inactive calls. The rule behind the calls is not given here.

On to `COc1c(O)cc2oc3cc(O)cc(O)c3c(=O)c2c1CC=C(C)CCCC(C)(C)O` [BUTYRAXANTHONE D], for which the results for the IC50 in experiment [1] and in experiment [3] were 1.3 µg/mL (≈ 3.03 µM) and 10 µg/mL (≈ 23.3 µM), respectively. Further, the “Ratio IC50” value in experiment [2] is less than 0.13.
In the case of `COc1c(O)cc2oc3cc4c(c(O)c3c(=O)c2c1CC=C(C)C)C=CC(C)(C)O4` [MANGOSTANIN], the half-inhibitory concentration (IC50) in experiment [1] is 3.9 µg/mL (≈ 9.55 µM); in experiment [3], greater than 1.9 µg/mL. Further, the “Ratio IC50” value in experiment [2] is listed as less than 2.05.
The corresponding values for `COc1c(O)cc2oc3cc(O)c(CC=C(C)C)c(O)c3c(=O)c2c1CC=C(C)C` [MANGOSTIN] are 3.5 µg/mL (≈ 8.53 µM), 2.9 µg/mL (≈ 7.07 µM) and 1.21.
In the case of `CC(C)=CCc1c(O)cc2oc3c(CC=C(C)C)c(O)c(O)c(CC=C(C)C)c3c(=O)c2c1O` [GARCINONE E], the IC50 in experiment [1] was 1.5 µg/mL (≈ 3.23 µM); in experiment [3], 2.8 µg/mL (≈ 6.03 µM). Moreover, the “Ratio IC50” value in experiment [2] was found to be 0.54.
Consider `CC(C)=CCc1c(O)cc2oc3c(CC=C(C)C)c(O)c4c(c3c(=O)c2c1O)CC(O)C(C)(C)O4` (centres undefined), for which, in experiment [1], the outcome was Active.
For `CC(C)=CCc1c(O)cc2oc3c(CC=C(C)C)c(O)c4c(c3c(=O)c2c1O)C=CC(C)(C)O4` [TOVOPHYLLINE A], the IC50 turned out to be 2.6 µg/mL (≈ 5.62 µM) in experiment [1] and 2.8 µg/mL (≈ 6.05 µM) in experiment [3]. Besides, the “Ratio IC50” value in experiment [2] was 0.93.
`CC(C)=CCc1c(O)c(CC=C(C)C)c2oc3c(O)ccc(O)c3c(=O)c2c1O` [GARTANIN]: the half-maximal inhibitory concentration (IC50) in experiment [1] was found to be 1.2 µg/mL (≈ 3.03 µM); in experiment [3] it was 3.1 µg/mL (≈ 7.82 µM). Further, the “Ratio IC50” value in experiment [2] turned out to be 0.39.
Consider `CCN(CC)CCCC(C)Nc1ccnc2cc(Cl)ccc12` (centres undefined) [CHLOROQUINE], for which, in experiment [1], the IC50 was greater than 100 µg/mL.
In the case of `COc1c(O)cc2oc3cc(O)c(C/C=C(\C)CCC=C(C)C)c(O)c3c(=O)c2c1CC=C(C)C` [BUTYRAXANTHONE A], the half-maximal inhibitory concentration (IC50) in experiment [1] is 3.5 µg/mL (≈ 7.31 µM); in experiment [3], 3 µg/mL (≈ 6.27 µM). In addition, in experiment [2], the “Ratio IC50” value is 1.17.
As for `COc1c(O)cc2oc3cc(O)cc(O)c3c(=O)c2c1C/C=C(\C)CCC=C(C)C` [RUBRAXANTHONE], the IC50 in experiment [1] is 2.6 µg/mL (≈ 6.33 µM); in experiment [3] it was 3.4 µg/mL (≈ 8.28 µM). For the same compound, the “Ratio IC50” value in experiment [2] is on record as 0.76.
Taken in the same sequence, the figures for `CC(C)=CCc1c(O)c(O)c(CC=C(C)C)c2c(=O)c3c(O)c4c(cc3oc12)OC(C)(C)C=C4` [BUTYRAXANTHONE B] were 3.3 µg/mL (≈ 7.13 µM), 2.7 µg/mL (≈ 5.84 µM) and 1.22.
